These results are taken from ChEMBL document CHEMBL5653621, “Freezing the Bioactive Conformation to Boost Potency: The Identification of BAY 85-8501, a Selective and Potent Inhibitor of Human Neutrophil Elastase for Pulmonary Diseases” (ChemMedChem, 2015).

One data set concerns the target Chymotrypsin (Homo sapiens, UniProt Q99895+P17538+P40313+Q6GPI1). Briefly: Inhibition of chymotrypsin (unknown origin). It counts as protein assay.
Data set [1] in a line: Apparent volume of distribution at steady state in rat at 0.3 mg/kg, po administered via gavage or 0.84 mg/kg, iv administered via infusion for 0.25 to 2 hrs by LC-MS/MS analysis. The following applies: in vivo. The data set is classed as ADME, organism-based.
In the next data set the target is Dipeptidyl peptidase 4 (Homo sapiens, UniProt P27487). Briefly: Inhibition of DPP4 (unknown origin).
Sequence of Dipeptidyl peptidase 4 (P27487 whole entry): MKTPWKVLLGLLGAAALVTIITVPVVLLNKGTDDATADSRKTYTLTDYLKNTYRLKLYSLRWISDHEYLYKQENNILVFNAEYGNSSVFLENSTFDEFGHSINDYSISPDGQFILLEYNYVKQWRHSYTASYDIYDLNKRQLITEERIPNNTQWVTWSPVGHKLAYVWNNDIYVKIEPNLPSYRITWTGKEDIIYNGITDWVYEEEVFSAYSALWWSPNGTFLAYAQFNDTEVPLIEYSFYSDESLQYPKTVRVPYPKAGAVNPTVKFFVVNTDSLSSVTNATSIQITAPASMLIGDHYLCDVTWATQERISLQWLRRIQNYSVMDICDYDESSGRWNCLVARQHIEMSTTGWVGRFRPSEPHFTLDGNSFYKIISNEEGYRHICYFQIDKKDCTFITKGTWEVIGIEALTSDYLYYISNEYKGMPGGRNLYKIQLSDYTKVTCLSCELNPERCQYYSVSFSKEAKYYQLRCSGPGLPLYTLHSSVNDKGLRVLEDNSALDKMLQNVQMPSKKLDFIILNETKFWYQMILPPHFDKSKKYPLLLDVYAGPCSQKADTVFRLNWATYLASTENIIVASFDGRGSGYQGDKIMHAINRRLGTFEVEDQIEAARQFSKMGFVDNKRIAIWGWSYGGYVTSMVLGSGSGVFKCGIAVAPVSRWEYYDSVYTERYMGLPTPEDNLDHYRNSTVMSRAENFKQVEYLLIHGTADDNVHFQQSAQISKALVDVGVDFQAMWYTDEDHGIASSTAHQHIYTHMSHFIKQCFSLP
The target of the next data set is Plasminogen (Homo sapiens, UniProt P00747). Briefly: Inhibition of plasmin (unknown origin).
Sequence of Plasminogen (P00747 97-580 limits assumed): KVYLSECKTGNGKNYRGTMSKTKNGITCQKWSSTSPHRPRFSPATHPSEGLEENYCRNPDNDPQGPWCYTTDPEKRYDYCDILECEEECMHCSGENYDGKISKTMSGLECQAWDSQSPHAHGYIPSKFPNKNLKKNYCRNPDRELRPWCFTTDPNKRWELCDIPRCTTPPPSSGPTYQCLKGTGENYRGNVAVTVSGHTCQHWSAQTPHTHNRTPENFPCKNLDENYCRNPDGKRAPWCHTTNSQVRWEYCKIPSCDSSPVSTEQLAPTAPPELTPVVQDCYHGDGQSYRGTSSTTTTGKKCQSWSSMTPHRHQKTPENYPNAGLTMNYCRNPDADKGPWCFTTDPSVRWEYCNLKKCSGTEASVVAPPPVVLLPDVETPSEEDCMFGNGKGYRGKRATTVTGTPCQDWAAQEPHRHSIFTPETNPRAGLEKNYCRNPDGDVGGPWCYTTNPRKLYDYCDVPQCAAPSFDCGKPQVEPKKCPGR
Sequence of Plasminogen (P00747 581-810 limits assumed): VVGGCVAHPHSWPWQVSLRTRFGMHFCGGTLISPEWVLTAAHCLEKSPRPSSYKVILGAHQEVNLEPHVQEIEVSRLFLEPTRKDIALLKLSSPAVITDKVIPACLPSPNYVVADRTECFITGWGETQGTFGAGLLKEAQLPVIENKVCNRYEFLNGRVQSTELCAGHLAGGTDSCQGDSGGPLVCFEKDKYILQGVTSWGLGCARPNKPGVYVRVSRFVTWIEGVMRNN
A short description of data set [2]: Plasma clearance in rat at 0.3 mg/kg, po administered via gavage or 0.84 mg/kg, iv administered via infusion for 0.25 to 2 hrs by LC-MS/MS analysis. It counts as ADME, organism-based. Conditions: in vivo.
For the next data set, the target named is Cytochrome P450 3A4 (Homo sapiens, UniProt P08684). Briefly: Inhibition of CYP3A4 in human pooled liver microsomes using midazolam as substrate measured after 10 to 20 mins by LC-MS/MS analysis.
Sequence of Cytochrome P450 3A4 (P08684 whole entry): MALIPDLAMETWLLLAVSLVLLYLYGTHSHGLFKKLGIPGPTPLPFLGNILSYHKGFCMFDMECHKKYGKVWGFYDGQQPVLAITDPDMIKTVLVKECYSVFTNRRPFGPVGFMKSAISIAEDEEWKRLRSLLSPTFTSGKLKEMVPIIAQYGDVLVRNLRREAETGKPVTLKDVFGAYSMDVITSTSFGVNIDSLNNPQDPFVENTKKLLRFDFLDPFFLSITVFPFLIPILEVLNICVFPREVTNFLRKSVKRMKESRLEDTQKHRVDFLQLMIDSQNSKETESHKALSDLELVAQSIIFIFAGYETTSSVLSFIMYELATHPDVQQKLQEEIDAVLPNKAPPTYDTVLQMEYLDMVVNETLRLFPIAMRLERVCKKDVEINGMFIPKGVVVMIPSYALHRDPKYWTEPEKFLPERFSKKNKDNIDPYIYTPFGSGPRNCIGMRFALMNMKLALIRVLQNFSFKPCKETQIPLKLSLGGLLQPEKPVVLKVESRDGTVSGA
Data set [3] can be described thus: Oral bioavailability in rat at 0.3 mg/kg administered via gavage by LC-MS/MS analysis. The data set is classed as ADME, organism-based. Conditions: in vivo.
A short description of data set [4]: Half life in rat at 0.3 mg/kg, po administered via gavage or 0.84 mg/kg, iv administered via infusion for 0.25 to 2 hrs by LC-MS/MS analysis. The data set is classed as ADME, organism-based. The following applies: in vivo.
The next data set deals with Kallikrein-4 (Homo sapiens, UniProt Q9Y5K2). Briefly: Inhibition of kallikrein-4 (unknown origin).
Sequence of Kallikrein-4 (Q9Y5K2 whole entry): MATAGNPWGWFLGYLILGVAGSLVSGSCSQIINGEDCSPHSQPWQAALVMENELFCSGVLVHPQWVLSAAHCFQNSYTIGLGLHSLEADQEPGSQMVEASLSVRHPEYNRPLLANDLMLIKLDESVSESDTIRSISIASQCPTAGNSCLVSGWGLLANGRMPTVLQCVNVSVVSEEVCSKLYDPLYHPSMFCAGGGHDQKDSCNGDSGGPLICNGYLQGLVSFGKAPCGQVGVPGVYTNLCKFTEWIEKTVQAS
The target of a further data set is T1, Kallikrein-12 (Homo sapiens, UniProt Q9UKR0).
T1 sequence (Q9UKR0 whole entry): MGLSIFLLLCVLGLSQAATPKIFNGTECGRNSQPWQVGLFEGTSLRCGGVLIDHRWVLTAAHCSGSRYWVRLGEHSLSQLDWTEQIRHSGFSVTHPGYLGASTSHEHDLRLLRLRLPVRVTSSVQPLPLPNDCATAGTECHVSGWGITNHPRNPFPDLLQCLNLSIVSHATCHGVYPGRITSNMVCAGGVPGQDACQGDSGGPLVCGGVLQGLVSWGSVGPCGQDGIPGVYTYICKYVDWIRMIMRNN
Briefly: Inhibition of kallikrein-12 (unknown origin).

The target of a further data set is T2, Kallikrein-5 (Homo sapiens, UniProt Q9Y337).
T2 sequence (Q9Y337 whole entry): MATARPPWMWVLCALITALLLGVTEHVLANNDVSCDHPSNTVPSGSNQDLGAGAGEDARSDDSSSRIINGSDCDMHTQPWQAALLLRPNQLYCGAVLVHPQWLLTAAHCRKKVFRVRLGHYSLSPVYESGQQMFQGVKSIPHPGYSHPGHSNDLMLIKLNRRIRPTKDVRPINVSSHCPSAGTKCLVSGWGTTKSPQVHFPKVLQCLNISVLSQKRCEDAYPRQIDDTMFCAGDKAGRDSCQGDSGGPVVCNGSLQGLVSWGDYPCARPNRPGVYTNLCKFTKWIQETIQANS
Briefly: Inhibition of kallikrein-5 (unknown origin).

The next data set has as its target Plasma kallikrein (Homo sapiens, UniProt P03952). As to the kind of experiment: Inhibition of kallikrein-B1 (unknown origin).
The next data set deals with Coagulation factor XI (Homo sapiens, UniProt P03951). Briefly: Inhibition of FXIa (unknown origin).
Sequence of Coagulation factor XI (P03951 19-387 limits assumed): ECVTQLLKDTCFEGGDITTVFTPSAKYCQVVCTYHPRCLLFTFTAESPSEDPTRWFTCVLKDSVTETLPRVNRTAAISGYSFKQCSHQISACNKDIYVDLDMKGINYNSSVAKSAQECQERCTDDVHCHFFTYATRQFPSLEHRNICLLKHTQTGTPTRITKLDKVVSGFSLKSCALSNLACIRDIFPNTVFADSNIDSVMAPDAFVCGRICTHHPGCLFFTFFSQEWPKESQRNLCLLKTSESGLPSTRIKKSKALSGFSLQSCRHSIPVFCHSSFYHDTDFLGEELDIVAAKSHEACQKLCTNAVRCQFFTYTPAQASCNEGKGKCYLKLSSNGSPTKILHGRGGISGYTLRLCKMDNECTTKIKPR
Sequence of Coagulation factor XI (P03951 388-625 limits assumed): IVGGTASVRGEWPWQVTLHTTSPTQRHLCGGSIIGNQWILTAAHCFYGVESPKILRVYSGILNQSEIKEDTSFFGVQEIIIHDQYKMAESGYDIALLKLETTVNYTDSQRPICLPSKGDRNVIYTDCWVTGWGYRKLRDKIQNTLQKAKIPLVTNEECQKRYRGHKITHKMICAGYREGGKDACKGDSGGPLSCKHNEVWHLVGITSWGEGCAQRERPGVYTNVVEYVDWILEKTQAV
Another data set concerns the target T3, Prolyl endopeptidase FAP (Homo sapiens, UniProt Q12884).
T3 sequence (Q12884 whole entry): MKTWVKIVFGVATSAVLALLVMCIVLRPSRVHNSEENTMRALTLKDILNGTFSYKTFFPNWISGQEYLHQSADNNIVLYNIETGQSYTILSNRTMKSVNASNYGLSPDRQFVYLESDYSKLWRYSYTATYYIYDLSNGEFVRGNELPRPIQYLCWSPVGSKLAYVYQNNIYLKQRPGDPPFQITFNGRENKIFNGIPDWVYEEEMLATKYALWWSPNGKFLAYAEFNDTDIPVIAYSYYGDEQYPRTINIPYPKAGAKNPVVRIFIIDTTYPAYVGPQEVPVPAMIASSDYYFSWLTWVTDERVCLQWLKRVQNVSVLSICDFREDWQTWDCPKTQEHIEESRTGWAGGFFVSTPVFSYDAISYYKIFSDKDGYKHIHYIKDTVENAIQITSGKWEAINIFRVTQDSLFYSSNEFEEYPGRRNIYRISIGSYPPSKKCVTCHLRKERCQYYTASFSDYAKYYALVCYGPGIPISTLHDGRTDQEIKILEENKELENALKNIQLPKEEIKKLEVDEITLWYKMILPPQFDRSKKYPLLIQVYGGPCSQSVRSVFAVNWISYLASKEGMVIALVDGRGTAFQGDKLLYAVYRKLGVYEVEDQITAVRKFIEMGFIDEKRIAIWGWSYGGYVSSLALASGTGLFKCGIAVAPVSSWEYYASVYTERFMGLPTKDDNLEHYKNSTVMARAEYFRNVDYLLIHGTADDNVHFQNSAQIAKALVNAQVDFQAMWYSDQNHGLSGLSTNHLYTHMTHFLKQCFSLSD
Briefly: Inhibition of FAP (unknown origin).

The target of a further data set is Trypsin (Homo sapiens, UniProt P07477+P07478+P35030). As to the kind of experiment: Inhibition of trypsin (unknown origin). It counts as protein assay.
In a further data set the target is T4, Cathepsin G (Homo sapiens, UniProt P08311).
T4 sequence (P08311 whole entry): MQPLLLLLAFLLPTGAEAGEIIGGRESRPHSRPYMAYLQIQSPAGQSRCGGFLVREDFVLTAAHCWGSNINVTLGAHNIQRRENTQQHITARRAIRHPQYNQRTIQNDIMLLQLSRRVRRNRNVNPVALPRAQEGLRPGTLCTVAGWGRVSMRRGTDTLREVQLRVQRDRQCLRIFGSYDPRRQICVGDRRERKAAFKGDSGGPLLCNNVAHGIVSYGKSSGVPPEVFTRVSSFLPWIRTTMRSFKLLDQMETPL
As to the kind of experiment: Inhibition of cathepsin G (unknown origin).

In another data set the target is T5, Chymase (Homo sapiens, UniProt P23946).
T5 sequence (P23946 whole entry): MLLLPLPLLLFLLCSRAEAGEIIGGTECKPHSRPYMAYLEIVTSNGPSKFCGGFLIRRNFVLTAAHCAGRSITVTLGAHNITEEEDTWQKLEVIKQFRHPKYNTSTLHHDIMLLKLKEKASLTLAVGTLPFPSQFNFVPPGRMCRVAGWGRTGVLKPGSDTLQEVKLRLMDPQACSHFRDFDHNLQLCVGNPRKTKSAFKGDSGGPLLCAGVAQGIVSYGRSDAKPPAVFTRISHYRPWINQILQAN
As to the kind of experiment: Inhibition of chymase (unknown origin).

In a further data set the target is Kallikrein-7 (Homo sapiens, UniProt P49862). Briefly: Inhibition of kallikrein-7 (unknown origin).
Sequence of Kallikrein-7 (P49862 whole entry): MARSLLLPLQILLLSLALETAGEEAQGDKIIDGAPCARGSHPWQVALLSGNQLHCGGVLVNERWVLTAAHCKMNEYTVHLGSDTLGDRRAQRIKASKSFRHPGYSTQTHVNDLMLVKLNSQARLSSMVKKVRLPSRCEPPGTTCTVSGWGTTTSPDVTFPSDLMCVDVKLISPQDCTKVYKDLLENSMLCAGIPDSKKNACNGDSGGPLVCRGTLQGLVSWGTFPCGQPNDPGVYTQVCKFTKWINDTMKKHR
A further data set addresses Kallikrein-1 (Homo sapiens, UniProt P06870). Briefly: Inhibition of kallikrein-1 (unknown origin).
For a further data set, the target named is Dipeptidyl peptidase 2 (Homo sapiens, UniProt Q9UHL4). As to the kind of experiment: Inhibition of DPP2 (unknown origin).
A further data set addresses Cytochrome P450 2C9 (Homo sapiens, UniProt P11712). Briefly: Inhibition of CYP2C9 in human pooled liver microsomes using diclofenac as substrate measured after 10 to 20 mins by LC-MS/MS analysis. The data set is classed as ADME, Microsome. In outline: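 Pooled human liver microsomes were preincubated at 37°C for 10–20 min. […] Acetonitrile with internal standard stopped the reaction. Metabolite was measured by LC-MS/MS against a no-inhibitor reference, and IC50 was calculated.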
(Microsomes from liver hold many membrane-bound enzymes, among them those of drug oxidation.)

The target in another data set is T6, Coagulation factor VII (Homo sapiens, UniProt P08709).
T6 sequence (P08709 whole entry): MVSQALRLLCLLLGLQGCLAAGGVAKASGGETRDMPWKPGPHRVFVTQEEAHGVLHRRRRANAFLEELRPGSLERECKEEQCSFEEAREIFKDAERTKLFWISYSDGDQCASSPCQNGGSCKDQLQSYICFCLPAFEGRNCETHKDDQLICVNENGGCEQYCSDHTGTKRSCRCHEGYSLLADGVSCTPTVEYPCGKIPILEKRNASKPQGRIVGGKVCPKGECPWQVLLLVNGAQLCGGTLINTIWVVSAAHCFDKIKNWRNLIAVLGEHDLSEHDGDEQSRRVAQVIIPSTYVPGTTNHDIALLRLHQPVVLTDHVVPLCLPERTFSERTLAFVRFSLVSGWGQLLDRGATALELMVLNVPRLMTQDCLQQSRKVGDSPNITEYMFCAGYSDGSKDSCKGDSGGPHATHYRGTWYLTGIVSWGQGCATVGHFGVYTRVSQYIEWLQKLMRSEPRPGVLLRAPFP
As to the kind of experiment: Inhibition of FVIIa (unknown origin).

The next data set has as its target Coagulation factor IX (Homo sapiens, UniProt P00740). Briefly: Inhibition of FIXa (unknown origin).
A short description of data set [5]: Metabolic stability in rat hepatocytes assessed as maximum bioavailability at <=[…] uM incubated for 90 mins by LC-MS/MS analysis. It counts as ADME, Hepatocyte. Conditions: read-out: Fmax.

Sequence of Cytochrome P450 2C9 (P11712 whole entry): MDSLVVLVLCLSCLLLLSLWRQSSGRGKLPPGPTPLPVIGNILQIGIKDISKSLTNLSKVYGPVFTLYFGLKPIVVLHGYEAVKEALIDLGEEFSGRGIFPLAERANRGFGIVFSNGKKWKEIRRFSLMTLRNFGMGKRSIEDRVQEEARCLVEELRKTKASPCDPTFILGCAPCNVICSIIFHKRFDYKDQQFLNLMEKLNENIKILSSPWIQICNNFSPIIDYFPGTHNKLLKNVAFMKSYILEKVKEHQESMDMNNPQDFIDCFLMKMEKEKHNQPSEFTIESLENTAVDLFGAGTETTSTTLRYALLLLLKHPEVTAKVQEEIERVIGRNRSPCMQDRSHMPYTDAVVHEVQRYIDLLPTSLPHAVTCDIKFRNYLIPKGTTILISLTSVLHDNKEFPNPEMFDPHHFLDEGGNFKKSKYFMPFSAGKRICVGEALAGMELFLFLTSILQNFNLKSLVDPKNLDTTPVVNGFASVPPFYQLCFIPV
Sequence of Plasma kallikrein (P03952 20-390 limits assumed): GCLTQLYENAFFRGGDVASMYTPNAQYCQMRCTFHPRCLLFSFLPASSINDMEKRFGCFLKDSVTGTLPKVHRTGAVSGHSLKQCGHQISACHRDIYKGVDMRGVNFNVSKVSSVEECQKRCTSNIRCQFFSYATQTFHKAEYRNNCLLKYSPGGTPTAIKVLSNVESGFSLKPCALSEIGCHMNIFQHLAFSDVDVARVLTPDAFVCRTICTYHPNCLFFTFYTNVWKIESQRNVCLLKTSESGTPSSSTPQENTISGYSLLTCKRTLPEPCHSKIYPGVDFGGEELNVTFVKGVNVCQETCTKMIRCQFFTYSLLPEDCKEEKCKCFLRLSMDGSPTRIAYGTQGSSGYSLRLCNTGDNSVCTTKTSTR
Sequence of Plasma kallikrein (P03952 391-638 limits assumed): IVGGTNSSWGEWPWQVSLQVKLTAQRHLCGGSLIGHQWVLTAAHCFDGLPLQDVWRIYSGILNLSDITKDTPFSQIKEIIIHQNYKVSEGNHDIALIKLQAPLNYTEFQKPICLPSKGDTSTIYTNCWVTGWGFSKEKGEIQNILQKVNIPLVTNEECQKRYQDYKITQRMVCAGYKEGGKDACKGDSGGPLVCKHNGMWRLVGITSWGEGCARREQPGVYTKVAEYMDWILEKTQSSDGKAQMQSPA
Sequence of Coagulation factor IX (P00740 47-191 limits assumed): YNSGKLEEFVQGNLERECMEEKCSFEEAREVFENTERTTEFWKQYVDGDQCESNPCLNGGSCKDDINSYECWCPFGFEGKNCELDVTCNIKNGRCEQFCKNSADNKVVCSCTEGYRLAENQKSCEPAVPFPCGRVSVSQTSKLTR
Sequence of Coagulation factor IX (P00740 227-461 limits assumed): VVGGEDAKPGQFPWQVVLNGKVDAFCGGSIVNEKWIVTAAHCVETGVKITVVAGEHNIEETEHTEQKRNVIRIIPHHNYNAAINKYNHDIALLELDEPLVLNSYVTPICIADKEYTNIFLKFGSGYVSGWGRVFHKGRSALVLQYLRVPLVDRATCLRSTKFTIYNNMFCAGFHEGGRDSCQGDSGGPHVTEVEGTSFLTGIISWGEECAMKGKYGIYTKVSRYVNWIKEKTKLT
Sequence of Kallikrein-1 (P06870 whole entry): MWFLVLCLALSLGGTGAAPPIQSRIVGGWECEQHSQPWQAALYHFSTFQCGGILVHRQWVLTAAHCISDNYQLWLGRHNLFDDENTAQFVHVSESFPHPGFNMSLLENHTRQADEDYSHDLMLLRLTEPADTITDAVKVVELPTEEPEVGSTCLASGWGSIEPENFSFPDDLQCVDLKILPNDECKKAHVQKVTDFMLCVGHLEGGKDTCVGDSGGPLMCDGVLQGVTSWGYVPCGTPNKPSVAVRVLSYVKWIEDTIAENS

A word on the IC50: it is the concentration at which inhibition is half-maximal. Low readings indicate higher potency, high ones lower potency. Take `CC1=C(C#N)[C@@H](c2ccc(C#N)cc2S(C)(=O)=O)N(C)C(=O)N1c1cccc(C(F)(F)F)c1`: the 50% inhibitory concentration (IC50) against Chymotrypsin was > 30 µM; against Dipeptidyl peptidase 4, > 30 µM; at Plasminogen it was > 30 µM; at Cytochrome P450 3A4 it was > 50 µM; against Kallikrein-4 it was > 30 µM; at Kallikrein-12, > 30 µM. For the same compound, the half-inhibitory concentration (IC50) at Kallikrein-5, against Plasma kallikrein, on Coagulation factor XI, on Prolyl endopeptidase FAP, on Trypsin and at Cathepsin G was > 30 µM in each case. The IC50 against Chymase is > 30 µM; against Kallikrein-7, > 30 µM; against Kallikrein-1, > 30 µM; against Dipeptidyl peptidase 2 it was > 30 µM; on Cytochrome P450 2C9, > 50 µM; at Coagulation factor VII it was > 30 µM. Besides, the IC50 on Coagulation factor IX was > 30 µM. The “Vdss(app)” value in data set [1] was determined as 5.8 L/kg. The same compound registered a CL in data set [2] of 8.3 mL/min/kg. In data set [3], this compound displayed an F of 63%. In data set [4], the t1/2 came to 8.5 h.

Regarding `CC(=O)C1=C(C)N(c2cccc(C(F)(F)F)c2)C(=O)N[C@@H]1c1ccc(C#N)nc1` [BAY-678], the IC50 is > 30 µM against Chymotrypsin; > 30 µM at Dipeptidyl peptidase 4; > 30 µM on Plasminogen; > 50 µM on Cytochrome P450 3A4; > 30 µM on Kallikrein-4; > 30 µM against Kallikrein-12. Moreover, the IC50 against Kallikrein-5, at Plasma kallikrein, on Coagulation factor XI, at Prolyl endopeptidase FAP, on Trypsin and at Cathepsin G was > 30 µM throughout. Further, the IC50 against Chymase is > 30 µM; on Kallikrein-7 it was > 30 µM; at Kallikrein-1 it was > 30 µM; at Dipeptidyl peptidase 2, > 30 µM; on Cytochrome P450 2C9, 12 µM; against Coagulation factor VII, > 30 µM. Also, on Coagulation factor IX, the 50% inhibitory concentration (IC50) is > 30 µM. Moreover, the “Vdss(app)” value in [1] is 3.9 L/kg. Moreover, the CL in data set [2] was 33 mL/min/kg. The F in [3] amounted to 83%. Besides, in [4], the t1/2 is 1.3 h. The Fh at […], 1 µM in data set [5] is 57%.
